Data set [1] deals with Entamoeba histolytica. Put plainly: Antiparasitic activity against Entamoeba histolytica HM-1:IMSS trophozoites assessed as parasite growth inhibition after 48 hrs by ATP bioluminescence-based CellTiter-Glo luminescent cell viability assay. The data set is classed as functional, organism-based. The essentials: (§1)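 Trophozoites kept axenically in TYI-S-33 with penicillin and streptomycin. Each well held 5000 trophozoites and was incubated 48 h at 37 °C under anaerobic conditions in a GasPak pouch. Read-out was CellTiter-Glo ATP luminescence. Controls were 0.5% DMSO vehicle and 30 μM metronidazole. Primary screen at 50 μM in duplicate; hits were those above 50% inhibition. EC50 came from triplicate 8-point series (0.39–50 μM) and dose-response curves.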

Data set [2] concerns Giardia intestinalis. In words: Antiparasitic activity against Giardia lamblia WB trophozoites assessed as parasite growth inhibition after 48 hrs by ATP bioluminescence-based CellTiter-Glo luminescent cell viability assay. It counts as functional, organism-based. The note with it: Giardia duodenalis. In short, it runs like this: as §1
The next data set has as its system Escherichia coli. Put plainly: Toxicity in Escherichia coli K-12 MG1655 at 100 uM measured after overnight incubation by disc diffusion method. The note with it: in vivo. The data set is classed as organism-based, K-12 substr. MG1655. The essentials:
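Grown in Luria broth at 37 °C under aerobic conditions. Blank 6 mm discs were soaked 20 min at room temperature in a 100 μM working dilution in medium. Discs were placed on streaked agar alongside DMSO vehicle and antibiotic discs (levofloxacin, gentamicin), incubated overnight at 37 °C, and inhibition zones measured in mm.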

The test system of data set [3] is Saccharomyces cerevisiae. Put plainly: Antifungal activity against Saccharomyces cerevisiae BY4741 assessed as fungal growth at 500 uM after 48 hrs by microtiter plate liquid bioassay (reference value: 100%). The data set is classed as functional.
The next data set concerns Trichomonas vaginalis. In words: Antiparasitic activity against Trichomonas vaginalis assessed as parasite growth inhibition at 50 uM after 24 hrs by hemacytometer relative to control. The data set is classed as functional. To be noted: read-out: GI. The essentials: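 G3 strain cultured in TYM Diamond's medium in 15 mL tubes, with compound in DMSO. Controls were untreated and 0.1% DMSO. After 24 h, cells were counted by hemacytometer and normalized to the DMSO controls. Screening was at 50 μM. IC50 came from titrations of 5–40 μM with variable-slope regression, 4 independent trials on different days, and was then re-confirmed.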

The test system of data set [4] is Giardia intestinalis. Put plainly: Antiparasitic activity against Giardia lamblia WB trophozoites assessed as parasite growth inhibition at 50 uM after 48 hrs by ATP bioluminescence-based CellTiter-Glo luminescent cell viability assay relative to control. The note with it: Giardia duodenalis, read-out: GI. The data set is classed as functional. In short, it runs like this:
as §1

Data set [5] has as its system Entamoeba histolytica. In words: Antiparasitic activity against Entamoeba histolytica HM-1:IMSS trophozoites assessed as parasite growth inhibition at 50 uM after 48 hrs by ATP bioluminescence-based CellTiter-Glo luminescent cell viability assay relative to control. It counts as functional. To be noted: read-out: GI. The essentials: as §1
Data set [6] deals with Lactobacillus acidophilus. In words: Toxicity in Lactobacillus acidophilus ATCC 43560 at 100 uM measured after overnight incubation by disc diffusion method. The data set is classed as organism-based. The note with it: in vivo. The essentials:
(§2)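 Grown in Lactobacilli MRS at 37 °C under anaerobic conditions. Blank 6 mm discs were soaked 20 min at room temperature in a 100 μM working dilution in medium. Discs were placed on streaked agar alongside DMSO vehicle and antibiotic discs (levofloxacin, gentamicin), incubated overnight at 37 °C, and zones of inhibition measured in mm.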

For data set [7], the system named is Limosilactobacillus reuteri. Put plainly: Toxicity in Lactobacillus reuteri ATCC 23272 at 100 uM measured after overnight incubation by disc diffusion method. To be noted: in vivo. The data set is classed as organism-based. In short, it runs like this: as §2
Data set [8] has as its system Aspergillus parasiticus. Put plainly: Antifungal activity against Aspergillus parasiticus NRRL5862 assessed as fungal growth at 500 uM after 24 hrs by microtiter plate liquid bioassay (reference value: 100%). The data set is classed as functional. In short, it runs like this:
(§3)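 A. parasiticus grown at 35 °C on PDA. Liquid assay in RPMI 1640, 3 × 104 to 5 × 10^4 CFU per mL, triplicate wells, 35 °C. Compounds in DMSO (<2% in media). No-treatment wells carry matched DMSO. Wells scored visually 0–4 versus the no-treatment control: 0 clear, 1 25%, 2 50%, 3 75%, 4 no reduction. Scoring follows CLSI M38-A.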

Data set [9] relates to Aspergillus parasiticus. In words: Antifungal activity against Aspergillus parasiticus NRRL5862 assessed as fungal growth at 500 uM after 48 hrs by microtiter plate liquid bioassay (reference value: 100%). It counts as functional. The essentials:
as §3

The test system of data set [10] is Saccharomyces cerevisiae. In words: Antifungal activity against Saccharomyces cerevisiae BY4741 assessed as fungal growth at 500 uM after 24 hrs by microtiter plate liquid bioassay (reference value: 100%). The data set is classed as functional.
Data set [11] has as its system Lacticaseibacillus rhamnosus. Put plainly: Toxicity in Lactobacillus rhamnosus ATCC 53103 at 100 uM measured after overnight incubation by disc diffusion method. The data set is classed as organism-based, GG. The note with it: in vivo. In short, it runs like this:
as §2

The text below walks through data of ChEMBL document CHEMBL4261570, “Design, Synthesis and Preliminary Antimicrobial Evaluation of N-Alkyl Chain Tethered C-5 Functionalized Bis-Isatins” (Medchemcomm, 2017).

As to `Cc1ncc([N+](=O)[O-])n1CCO` [METRONIDAZOLE], the values for the IC50 in the data set on Entamoeba histolytica [1] and in the data set on Giardia intestinalis [2] were 5 µM and 6.4 µM, respectively.
With `O=C1C(=O)N(CCCCCBr)c2ccccc21`, the Activity result is on record as “Non-Toxic” with Escherichia coli; 50% in the data set on Saccharomyces cerevisiae [3]; “Non-Toxic” in data set [6]; “Non-Toxic” in data set [7]; 75 - 100% in the data set on Aspergillus parasiticus [8]; 100% with Aspergillus parasiticus [9]. Also, the Activity is reported as 0% in the data set on Saccharomyces cerevisiae [10] and “Non-Toxic” in data set [11]. For the same compound, the inhibition of growth at 50 µM in the data set on Trichomonas vaginalis worked out at 71.4%; in the data set on Giardia intestinalis [4], 25.8%; in the data set with Entamoeba histolytica [5], 100%. The IC50 with Entamoeba histolytica [1] was 23 µM.
